Several values for one entry are separate records, joined by “and”; a condition that tells them apart may be missing. Equal entries are not always repeated.
Tested on: HEK-293T
Assay: Multiplex assay against HEK293T
Format: toxicity, cell-based
Settings: human, number of replicates 2
In short: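 Compound was added to live cells that had been stained at seeding with Hoechst33342, BioTracker Green Microtubule Cytoskeleton Dye, MitoTracker Red and Annexin V Alexa Fluor 680, and imaging followed on a CQ1 microscope at 37°C and 5% CO2. CellPathfinder machine-learning gating divided cells into Hoechst high-intensity objects or normal cells, normal cells into healthy, pyknosed or fragmented nuclei, and pyknosed cells into mitotic or apoptotic. Tubulin, mitochondrial-mass and membrane-permeability phenotypes are per cents of healthy-nucleus cells.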

[1] = 12 h, 1 µM, compound concentration 1 uM
[2] = 12 h, 10 µM, compound concentration 10 uM
[3] = 24 h, 1 µM, compound concentration 1 uM
[4] = 24 h, 10 µM, compound concentration 10 uM
[5] = 48 h, 1 µM, compound concentration 1 uM
[6] = 48 h, 10 µM, compound concentration 10 uM

COc1cc(Nc2cnc(C#N)c(O[C@H](C)CN(C)C)n2)ncc1-c1cnn(C)c1
Population Apoptotic (%) [1]: 43% and 40%
Population Fragmented Nuclei (%) [1]: 3%
Population Healthy Nuclei (%) [1]: 78% and 82%
Population Hoechst High Intensity Objects (%) [1]: 4% and 7%
Population Membrane Permeable-Phenotype (%) [1]: 5% and 3%
Population Mitochondria Different-Phenotype (%) [1]: 19% and 14%
Population Mitotic Cells (%) [1]: 56% and 59%
Population Normal (%) [1]: 95% and 92%
Population Pyknosed Nuclei (%) [1]: 18% and 14%
Population Tubulin-Different-Phenotype (%) [1]: 54% and 50%
Total Cell Count [1]: 593 and 622
Population Apoptotic (%) [2]: 59% and 57%
Population Fragmented Nuclei (%) [2]: 2%
Population Healthy Nuclei (%) [2]: 62% and 75%
Population Hoechst High Intensity Objects (%) [2]: 6% and 4%
Population Membrane Permeable-Phenotype (%) [2]: 5% and 3%
Population Mitochondria Different-Phenotype (%) [2]: 45% and 52%
Population Mitotic Cells (%) [2]: 40% and 43%
Population Normal (%) [2]: 93% and 95%
Population Pyknosed Nuclei (%) [2]: 35% and 21%
Population Tubulin-Different-Phenotype (%) [2]: 87% and 90%
Total Cell Count [2]: 383 and 486
Population Apoptotic (%) [3]: 28% and 26%
Population Fragmented Nuclei (%) [3]: 5%
Population Healthy Nuclei (%) [3]: 84% and 80%
Population Hoechst High Intensity Objects (%) [3]: 8% and 7%
Population Membrane Permeable-Phenotype (%) [3]: 4%
Population Mitochondria Different-Phenotype (%) [3]: 11% and 14%
Population Mitotic Cells (%) [3]: 71% and 73%
Population Normal (%) [3]: 91% and 92%
Population Pyknosed Nuclei (%) [3]: 9% and 13%
Population Tubulin-Different-Phenotype (%) [3]: 46% and 41%
Total Cell Count [3]: 801 and 735
Population Apoptotic (%) [4]: 63% and 69%
Population Fragmented Nuclei (%) [4]: 2% and 3%
Population Healthy Nuclei (%) [4]: 76% and 78%
Population Hoechst High Intensity Objects (%) [4]: 9% and 10%
Population Membrane Permeable-Phenotype (%) [4]: 3% and 4%
Population Mitochondria Different-Phenotype (%) [4]: 47% and 42%
Population Mitotic Cells (%) [4]: 36% and 30%
Population Normal (%) [4]: 90% and 89%
Population Pyknosed Nuclei (%) [4]: 20% and 18%
Population Tubulin-Different-Phenotype (%) [4]: 85% and 82%
Total Cell Count [4]: 524 and 415
Population Apoptotic (%) [5]: 31% and 47%
Population Fragmented Nuclei (%) [5]: 9% and 7%
Population Healthy Nuclei (%) [5]: 79% and 80%
Population Hoechst High Intensity Objects (%) [5]: 9% and 8%
Population Membrane Permeable-Phenotype (%) [5]: 6% and 8%
Population Mitochondria Different-Phenotype (%) [5]: 8% and 11%
Population Mitotic Cells (%) [5]: 68% and 52%
Population Normal (%) [5]: 90% and 91%
Population Pyknosed Nuclei (%) [5]: 10% and 12%
Population Tubulin-Different-Phenotype (%) [5]: 39% and 46%
Total Cell Count [5]: 1105 and 1012
Population Apoptotic (%) [6]: 71% and 67%
Population Fragmented Nuclei (%) [6]: 3%
Population Healthy Nuclei (%) [6]: 44% and 52%
Population Hoechst High Intensity Objects (%) [6]: 12% and 11%
Population Membrane Permeable-Phenotype (%) [6]: 4%
Population Mitochondria Different-Phenotype (%) [6]: 69% and 77%
Population Mitotic Cells (%) [6]: 28% and 32%
Population Normal (%) [6]: 87% and 88%
Population Pyknosed Nuclei (%) [6]: 52% and 43%
Population Tubulin-Different-Phenotype (%) [6]: 81% and 89%
Total Cell Count [6]: 374 and 473

Cc1ccc2c(c1CCC(=O)O)CC[C@@H](NS(=O)(=O)c1ccc(Cl)cc1)C2 [TERUTROBAN]
Population Apoptotic (%) [1]: 59% and 56%
Population Fragmented Nuclei (%) [1]: 2% and 4%
Population Healthy Nuclei (%) [1]: 81%
Population Hoechst High Intensity Objects (%) [1]: 7%
Population Membrane Permeable-Phenotype (%) [1]: 3% and 2%
Population Mitochondria Different-Phenotype (%) [1]: 20% and 14%
Population Mitotic Cells (%) [1]: 40% and 43%
Population Normal (%) [1]: 92%
Population Pyknosed Nuclei (%) [1]: 15% and 14%
Population Tubulin-Different-Phenotype (%) [1]: 47%
Total Cell Count [1]: 534 and 671
Population Apoptotic (%) [2]: 55% and 71%
Population Fragmented Nuclei (%) [2]: 5% and 3%
Population Healthy Nuclei (%) [2]: 77% and 81%
Population Hoechst High Intensity Objects (%) [2]: 8%
Population Membrane Permeable-Phenotype (%) [2]: 4% and 1%
Population Mitochondria Different-Phenotype (%) [2]: 24% and 20%
Population Mitotic Cells (%) [2]: 44% and 28%
Population Normal (%) [2]: 91%
Population Pyknosed Nuclei (%) [2]: 17% and 15%
Population Tubulin-Different-Phenotype (%) [2]: 70% and 50%
Total Cell Count [2]: 599 and 487
Population Apoptotic (%) [3]: 65% and 40%
Population Fragmented Nuclei (%) [3]: 7% and 6%
Population Healthy Nuclei (%) [3]: 81% and 86%
Population Hoechst High Intensity Objects (%) [3]: 6% and 9%
Population Membrane Permeable-Phenotype (%) [3]: 3%
Population Mitochondria Different-Phenotype (%) [3]: 6% and 5%
Population Mitotic Cells (%) [3]: 35% and 59%
Population Normal (%) [3]: 93% and 90%
Population Pyknosed Nuclei (%) [3]: 10% and 6%
Population Tubulin-Different-Phenotype (%) [3]: 30% and 25%
Total Cell Count [3]: 837 and 1016
Population Apoptotic (%) [4]: 58% and 52%
Population Fragmented Nuclei (%) [4]: 9% and 6%
Population Healthy Nuclei (%) [4]: 79% and 84%
Population Hoechst High Intensity Objects (%) [4]: 8% and 9%
Population Membrane Permeable-Phenotype (%) [4]: 2% and 3%
Population Mitochondria Different-Phenotype (%) [4]: 9% and 7%
Population Mitotic Cells (%) [4]: 41% and 47%
Population Normal (%) [4]: 91% and 90%
Population Pyknosed Nuclei (%) [4]: 11% and 9%
Population Tubulin-Different-Phenotype (%) [4]: 44% and 35%
Total Cell Count [4]: 911 and 714
Population Apoptotic (%) [5]: 11%
Population Fragmented Nuclei (%) [5]: 12% and 9%
Population Healthy Nuclei (%) [5]: 82% and 86%
Population Hoechst High Intensity Objects (%) [5]: 7% and 9%
Population Membrane Permeable-Phenotype (%) [5]: 4% and 7%
Population Mitochondria Different-Phenotype (%) [5]: 0% and 1%
Population Mitotic Cells (%) [5]: 88%
Population Normal (%) [5]: 92% and 90%
Population Pyknosed Nuclei (%) [5]: 4% and 3%
Population Tubulin-Different-Phenotype (%) [5]: 12% and 11%
Total Cell Count [5]: 2114 and 2407
Population Apoptotic (%) [6]: 26% and 21%
Population Fragmented Nuclei (%) [6]: 14% and 10%
Population Healthy Nuclei (%) [6]: 80% and 86%
Population Hoechst High Intensity Objects (%) [6]: 9% and 8%
Population Membrane Permeable-Phenotype (%) [6]: 6% and 5%
Population Mitochondria Different-Phenotype (%) [6]: 1%
Population Mitotic Cells (%) [6]: 73% and 78%
Population Normal (%) [6]: 90% and 91%
Population Pyknosed Nuclei (%) [6]: 5% and 3%
Population Tubulin-Different-Phenotype (%) [6]: 20% and 15%
Total Cell Count [6]: 1958 and 1618

From ChEMBL document CHEMBL5303300, “EUbOPEN Chemogenomics Library - Multiplex” (2023)
